# High-throughput results: PubChem, Johns Hopkins Ion Channel Center
# Shown are actives, neighbours in structure and some others; about 3.8% of the full set was active somewhere.
# Kir21 block – blocks the mouse Kir2.1 inward-rectifier potassium channel; P35561; HEK293-Kir2.1, FluxOR thallium flux fluorescence; stronger effect = lower value; B-score at 10 µM; actives 0.85% (n = 310,000);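 active = fluorescence ratio B-score at or below minus 3 SD of library scores, with starting-brightness B-score within 2 SD, cut at about -4.2 in these data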;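 also: channel flux triggered by added potassium and thallium sulfate stimulus; B-score of peak minus minimum fluorescence over baseline after thallium stimulus; more negative B-score means stronger Kir2.1 block with less thallium influx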
# KCNQ1 block – blocks the human KCNQ1 potassium channel | actives 1.3% (n = 310,000) | P51787 | CHO-K1 KCNQ1, FluxOR thallium flux fluorescence; stronger effect = higher value | B-score at 10 µM;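 active = compounds whose thallium flux B-score, printed positive for inhibition, exceeds three library SD while starting fluorescence stays within three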;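 also: channel opened by potassium depolarization with thallium stimulus after 20 min compound exposure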
# KCNK3 inh – human KCNK3 channel inhibition, primary screen; O14649; CHO-KCNK3 thallium flux, FluxOR fluorescence; stronger effect = lower value; B-score at 10 µM; actives 0.84% (n = 340,000);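 active = B-score under library mean minus 4 SD, starting fluorescence ratio at most library mean plus 5 SD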;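 also: more negative B-score means stronger inhibition of thallium flux through KCNK3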
# KCNK9 inh – blocks the human KCNK9 two-pore domain potassium channel. HEK293 KCNK9, FluxOR thallium flux fluorescence; stronger effect = lower value. B-score at 10 µM. actives 1.2% (n = 310,000);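 active = ratio B-score over 3 SD below the library mean, with starting fluorescence within 5 SD of its mean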;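 also: negative B-score means less thallium flux so channel inhibition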
# hERG rescue – hERG (human) protection from proarrhythmic block; actives 0.51% (n = 310,000); activation (rescue from dofetilide block), less the hit threshold, % at 10 µM; AID 1511; CHO-hERG, FluxOR thallium flux, dofetilide IC70 present;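 active = activation above the mean of controls blocked by dofetilide plus 5 SD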;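 also: thallium influx through hERG after potassium depolarization seen as dye fluorescence rise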
# Target sequence (Q12809 whole entry, looked up): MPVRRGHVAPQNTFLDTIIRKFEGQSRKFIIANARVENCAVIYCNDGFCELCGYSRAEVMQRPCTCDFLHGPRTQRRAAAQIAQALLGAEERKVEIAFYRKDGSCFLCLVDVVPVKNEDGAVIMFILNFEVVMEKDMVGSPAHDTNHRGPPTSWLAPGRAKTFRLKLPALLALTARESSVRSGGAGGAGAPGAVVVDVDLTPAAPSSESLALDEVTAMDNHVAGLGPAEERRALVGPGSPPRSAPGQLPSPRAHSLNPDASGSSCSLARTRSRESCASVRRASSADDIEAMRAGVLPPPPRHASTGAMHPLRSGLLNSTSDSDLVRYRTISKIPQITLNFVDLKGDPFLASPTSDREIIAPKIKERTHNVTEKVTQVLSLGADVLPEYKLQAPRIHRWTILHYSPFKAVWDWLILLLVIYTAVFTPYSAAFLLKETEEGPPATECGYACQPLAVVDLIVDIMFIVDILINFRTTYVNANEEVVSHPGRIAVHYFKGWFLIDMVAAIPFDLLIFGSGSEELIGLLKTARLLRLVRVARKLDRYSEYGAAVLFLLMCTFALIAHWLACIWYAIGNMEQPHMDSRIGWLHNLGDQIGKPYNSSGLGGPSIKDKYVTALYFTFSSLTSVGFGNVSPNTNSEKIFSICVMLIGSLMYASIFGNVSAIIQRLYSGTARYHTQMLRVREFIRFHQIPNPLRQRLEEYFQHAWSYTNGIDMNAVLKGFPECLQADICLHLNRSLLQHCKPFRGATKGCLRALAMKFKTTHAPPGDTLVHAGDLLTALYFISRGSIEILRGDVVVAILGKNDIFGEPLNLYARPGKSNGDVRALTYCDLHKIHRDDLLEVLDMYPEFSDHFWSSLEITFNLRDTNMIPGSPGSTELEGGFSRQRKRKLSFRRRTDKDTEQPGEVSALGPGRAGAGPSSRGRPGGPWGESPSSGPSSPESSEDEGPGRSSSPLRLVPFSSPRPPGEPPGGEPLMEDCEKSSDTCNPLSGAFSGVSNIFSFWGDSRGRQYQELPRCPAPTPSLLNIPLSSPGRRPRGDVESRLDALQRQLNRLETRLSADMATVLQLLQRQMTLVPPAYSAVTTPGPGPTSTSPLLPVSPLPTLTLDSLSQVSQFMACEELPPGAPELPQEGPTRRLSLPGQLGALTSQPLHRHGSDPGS
# KCNQ1 act – potentiates or activates the human KCNQ1 potassium channel. P51787. CHO-K1 KCNQ1, thallium flux FluxOR fluorescence; stronger effect = higher value. B-score at 10 µM. actives 0.35% (n = 310,000). AID 2648;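 active = fluorescence ratio B-score, a plate-corrected score, at least three library SD, with initial intensity B-score within 5 SD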
#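 System: CHO-K1 cells stably expressing KCNQ1 / Medium: assay buffer for compound exposure, DMSO matched across wells / Reagent: thallium- and potassium-containing depolarizing buffer / Compound: one concentration, matched DMSO / Incubation: 20 min compound pretreatment at room temperature / Measured by: kinetic FluxOR fluorescence, 10 s baseline plus 110 s post-stimulus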
# Numbers without * were called inactive; i = inactive; . = not tested or not shown.
SMILES,Kir21 block,KCNQ1 block,KCNK3 inh,KCNK9 inh,hERG rescue,KCNQ1 act
Cc1ccc(/C=N/N(Cc2ccccc2)c2ccccc2)o1,-0.48,i,i,-6.8*,-7,i
O=S(=O)(c1cccc(S(=O)(=O)N2CCCC2)c1)N1CCCCC1,-0.37,i,i,i,-8,i
Cc1ccc(-n2c(=S)[nH]c3sc4c(c3c2=O)CCC4)cc1,-0.14,i,i,i,-2,8*
O=C(Nc1cc2cccc([N+](=O)[O-])c2oc1=O)c1cccs1,2.2,i,i,i,-8,i
Clc1ccc(-[n+]2c(-c3cccc(Br)c3)[nH]c3nc4ccccc4nc32)cc1,-0.46,10*,i,i,-11,i
Cc1ccc(C(=O)N(Cc2nc(-c3ccc(C)cc3)no2)C(C)C)cc1,-0.09,i,i,i,-6,i
Cc1cnc(CN2CCc3c([nH]c4ccccc34)C2C2CCCCC2)[nH]1 (centres undefined),-4,i,i,i,-10,i
Cc1ccccc1NC(=S)N(CCc1c(C)[nH]c2ccc(F)cc12)Cc1ccncc1,-2.6,i,i,i,-11,i
C=CCn1c(CCc2cc(C(C)(C)C)c(O)c(C(C)(C)C)c2)n[nH]c1=S,-1.6,i,i,i,-8,i
COc1cccc(NC(=O)c2ccc(N3C(=O)C4CCC(C)CC4C3=O)cc2)c1 (centres undefined),-0.65,i,i,i,-8,i
O=C(N/N=C\c1cn(-c2ccccc2)nc1-c1ccccc1)c1ccc(Br)o1,1.9,13*,i,-7.1*,-9,i
CC(=O)Nc1ccc(S(=O)(=O)N(CC(=O)NC2CC2)Cc2ccccc2)cc1,.,.,i,.,.,.
Cc1cccc(-n2cc(-c3ccc([N+](=O)[O-])cc3)[nH]c2=S)c1,1.7,i,i,i,-4,i
COc1ccc(C(=O)O)cc1S(=O)(=O)N(CCc1ccccc1)Cc1ccccc1,2.8,i,i,i,-12,i
Cc1ccc(NC(=O)c2sccc2-n2cccc2)c(C)c1,-0.16,i,i,-8.1*,-17,i
COC(=O)N/N=C/c1cc(N=Nc2ccccc2Cl)ccc1O,0.74,i,i,-7.9*,-10,i
Cc1ccc(C)c(N2CCN(c3nc4ccccc4c(=O)n3Cc3ccccc3)CC2)c1,1.6,i,i,-7.6*,-12,i
CCOC(=O)C1(C(F)(F)F)N=C(C(F)(F)F)Nc2cc(C)c(C)cc21 (centres undefined),-1.1,i,i,i,-12,i
CC(=O)c1c(C)[nH]c(C(=O)OCC(=O)NCCC2=CCCCC2)c1C,-0.04,i,i,i,-8,i
CNC(=S)Nc1sc2c(c1C(=O)OC)CCC2,0.15,i,i,i,11*,16*
CN(C)S(=O)(=O)c1ccc(NC(=O)COC(=O)CC2CC3CCC2C3)cc1 (centres undefined),-2,i,i,i,-10,i
CSc1ccc(CN(C)C(C)C(=O)Nc2ccc(F)c(F)c2F)cc1 (centres undefined),-2.2,i,i,i,-21,i
Cc1nc(N2CCN(C)CC2)c2c(C)c(C(=O)Nc3ccc(C)c(F)c3)sc2n1,-6*,i,i,i,-10,i
COc1ccc(CC(=O)Nc2ccccc2N2CCOCC2)cc1OC,-1.3,i,i,i,-8,i
CCC(C)Nc1ccc(NC(C)CC)cc1 (centres undefined),.,.,-8.9*,.,.,.
SMILES,Kir21 block,KCNQ1 block,KCNK3 inh,KCNK9 inh,hERG rescue,KCNQ1 act
O=C1CCC(C(=O)N2CCCCO2)CN1CCc1ccccc1 (centres undefined),-0.4,i,i,i,-3,i
CCOC(=O)c1c(NC(=O)C(C)NCc2ccco2)sc2c1CCC(C)C2 (centres undefined),0.52,6*,i,i,-11,i
O=C(C(=O)N1CCN(c2cccc(Cl)c2)CC1)c1c[nH]c2ccccc12,1.7,i,i,i,-8,i
COc1cc(F)c(S(=O)(=O)N2CCOc3ccccc32)cc1OC,-5.3*,i,i,i,-4,i
CC(CC(=O)Nc1ncc([N+](=O)[O-])s1)c1ccccc1 (centres undefined),-0.02,11*,i,i,-6,i
COc1ccc(-c2noc(C3CCCN(C(=O)c4ccc(F)cc4)C3)n2)cc1 (centres undefined),0.37,i,i,i,-6,i
O=C(Nc1nccs1)c1ccc(COc2ccc(F)cc2)o1,0,i,i,i,-1,i
CCOC(=O)CSc1cc(CSc2ccccc2)nc(-c2ccccc2)n1,1.5,i,i,-6.7*,-8,i
O=C(Nc1nnc(-c2ccc(F)cc2)o1)c1cc(Cl)sc1Cl,-0.7,i,i,i,10*,23*
O=C(O)c1ccccc1NS(=O)(=O)c1ccc(NN=Cc2cccc(Cl)c2)c([N+](=O)[O-])c1,.,.,i,.,.,.
O=C1OC(c2ccc(O)cc2)(c2ccccc2O)c2ccccc21 (centres undefined),.,.,i,.,.,.
OC(COC(c1ccccc1)c1ccccc1)CN1CCCCC1 (centres undefined),-1.9,i,i,i,6.4*,i
CCCC/C(O)=C1\C(=O)CCCC1=NCCc1c(C)[nH]c2ccccc12,-4.4*,i,i,i,-6,i
CCCNC(=O)c1ccc(N2CCC3(CC2)CC(c2ccccc2)=NO3)c([N+](=O)[O-])c1,0.19,i,i,i,-7,i
Cc1ccccc1OC(C)C(=O)NCCC1=CCCCC1 (centres undefined),-8.9*,i,i,i,-7,i
CC(OC(=O)c1ccc(Br)o1)C(=O)NCC1CCCCC1 (centres undefined),.,.,i,.,.,.
CC(C)Oc1ccc(C(=O)Nc2ccc(S(=O)(=O)N3CCN(C)CC3)cc2)cc1,-0.11,i,i,-7.3*,-11,i
O=C1CCN(Cc2ccc(Cl)cc2Cl)C(=O)N1,.,.,i,.,.,.
N#Cc1ccccc1Sc1ccccc1C(=O)Nc1ccc2ccccc2c1,-0.28,i,i,i,-13,i
Nc1nc(-c2ccccn2)nc(N)c1Cc1ccccc1F,-0.43,i,i,i,-10,i
CCN(CC)CCCCN1c2ccccc2Sc2ccccc21,-5.8*,i,i,i,-14,i
S=c1[nH]nc(-c2cccs2)n1/N=C/c1c(Cl)cccc1Cl,0.3,i,i,i,32*,37*
Cc1cc(C)nc(SCc2nnc(SCC(=O)Nc3nc(-c4ccccc4)cs3)n2-c2ccccc2)n1,0.06,i,i,i,6.5*,i
CC1(C)c2ssc(=S)c2-c2ccccc2N1C(=O)CSC1=NCCS1,0,i,i,i,-8,i
